Test results as given in ChEMBL document CHEMBL3259727, “Cathepsin C inhibitors: property optimization and identification of a clinical candidate” (J Med Chem, 2014).
Calls of active or inactive are those of the source. The calls are words filed in the database; no cut-off is given here.

Key:
[1] = Dissociation constant, pKa of the compound; type: physicochemical
[2] = Intrinsic clearance in human microsomes; type: ADME, Microsome
Method in brief: (§1)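 Intrinsic clearance (Clint) determined in human liver microsome and rat hepatocyte preparations.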

[3] = target: Voltage-gated inwardly rectifying potassium channel KCNH2 (Homo sapiens, UniProt Q12809); assay: Inhibition of human ERG by electrophysiology assay
Voltage-gated inwardly rectifying potassium channel KCNH2, sequence (Q12809 whole entry): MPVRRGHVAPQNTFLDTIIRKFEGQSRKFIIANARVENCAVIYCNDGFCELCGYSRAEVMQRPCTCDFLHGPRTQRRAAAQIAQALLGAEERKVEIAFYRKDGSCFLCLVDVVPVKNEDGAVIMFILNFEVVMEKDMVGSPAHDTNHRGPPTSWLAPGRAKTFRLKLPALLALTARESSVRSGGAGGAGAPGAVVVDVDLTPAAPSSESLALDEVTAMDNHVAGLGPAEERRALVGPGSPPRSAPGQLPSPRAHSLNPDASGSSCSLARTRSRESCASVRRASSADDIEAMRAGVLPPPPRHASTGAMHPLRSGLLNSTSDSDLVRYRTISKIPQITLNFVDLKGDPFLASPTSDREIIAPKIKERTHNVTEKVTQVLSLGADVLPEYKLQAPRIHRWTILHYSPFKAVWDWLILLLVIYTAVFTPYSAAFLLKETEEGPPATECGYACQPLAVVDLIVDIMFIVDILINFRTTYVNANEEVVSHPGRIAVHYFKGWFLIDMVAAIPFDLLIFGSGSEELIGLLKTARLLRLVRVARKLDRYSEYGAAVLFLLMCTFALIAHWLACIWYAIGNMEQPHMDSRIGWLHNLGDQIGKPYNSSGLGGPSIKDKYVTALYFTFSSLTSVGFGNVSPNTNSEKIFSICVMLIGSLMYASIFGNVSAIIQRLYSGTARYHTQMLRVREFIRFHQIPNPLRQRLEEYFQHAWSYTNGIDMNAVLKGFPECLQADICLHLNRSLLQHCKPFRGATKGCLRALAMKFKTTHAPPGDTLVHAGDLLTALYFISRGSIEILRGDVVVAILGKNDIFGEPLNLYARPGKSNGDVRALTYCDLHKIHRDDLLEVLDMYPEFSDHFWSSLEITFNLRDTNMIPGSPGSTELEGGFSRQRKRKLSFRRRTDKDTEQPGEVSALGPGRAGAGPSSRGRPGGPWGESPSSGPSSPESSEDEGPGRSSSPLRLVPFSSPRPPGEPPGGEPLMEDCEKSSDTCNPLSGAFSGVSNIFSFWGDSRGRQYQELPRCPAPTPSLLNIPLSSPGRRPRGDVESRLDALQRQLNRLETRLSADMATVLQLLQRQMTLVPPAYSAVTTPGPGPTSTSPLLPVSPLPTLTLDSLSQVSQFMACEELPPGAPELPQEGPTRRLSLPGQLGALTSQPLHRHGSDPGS

Rattus norvegicus [4] = species: Rattus norvegicus; assay: Toxicity in rat assessed as liver vacuolation; type: organism-based; conditions: in vivo
Cathepsin K = target: T1, Cathepsin K (Homo sapiens, UniProt P43235); assay: (§2) Inhibition of Cathepsin K (unknown origin)
T1 sequence (P43235 whole entry): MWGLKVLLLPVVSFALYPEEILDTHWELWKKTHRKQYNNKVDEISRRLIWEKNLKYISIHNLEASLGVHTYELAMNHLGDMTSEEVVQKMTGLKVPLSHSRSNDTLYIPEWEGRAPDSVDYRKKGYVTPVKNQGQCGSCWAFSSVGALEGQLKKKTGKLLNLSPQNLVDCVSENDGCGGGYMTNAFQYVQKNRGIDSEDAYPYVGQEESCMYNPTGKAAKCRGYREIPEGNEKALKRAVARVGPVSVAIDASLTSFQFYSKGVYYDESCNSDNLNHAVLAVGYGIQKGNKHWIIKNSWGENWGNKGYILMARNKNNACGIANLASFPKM

[5] = Volume of distribution at steady state in dog; type: ADME, organism-based, Canis lupus familiaris; conditions: in vivo, read-out: Vdss
[6] = Volume of distribution at steady state in rat; type: ADME, organism-based; conditions: in vivo, read-out: Vdss
Rattus norvegicus [7] = species: Rattus norvegicus; assay: Toxicity in rat assessed as foci of foaming macrophages in lung; type: organism-based
Procathepsin L = Procathepsin L (Homo sapiens, UniProt P07711); assay: Inhibition of Cathepsin L (unknown origin)
Procathepsin L, sequence (P07711 whole entry): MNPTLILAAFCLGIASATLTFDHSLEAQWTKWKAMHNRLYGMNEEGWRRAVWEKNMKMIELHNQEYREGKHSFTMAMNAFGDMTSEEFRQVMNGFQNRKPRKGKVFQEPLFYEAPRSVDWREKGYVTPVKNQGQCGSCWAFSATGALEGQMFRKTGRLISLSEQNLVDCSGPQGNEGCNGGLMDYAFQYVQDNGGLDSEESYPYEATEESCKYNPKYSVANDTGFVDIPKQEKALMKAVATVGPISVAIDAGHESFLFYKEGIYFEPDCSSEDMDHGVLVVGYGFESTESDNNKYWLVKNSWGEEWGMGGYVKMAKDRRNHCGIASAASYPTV

[8] = Half life in mouse; type: ADME, organism-based; conditions: in vivo
Cathepsin B = Cathepsin B (Homo sapiens, UniProt P07858); assay: Inhibition of Cathepsin B (unknown origin)
Cathepsin S = Cathepsin S (Homo sapiens, UniProt P25774); assay: Inhibition of Cathepsin S (unknown origin)
Cathepsin S, sequence (P25774 whole entry): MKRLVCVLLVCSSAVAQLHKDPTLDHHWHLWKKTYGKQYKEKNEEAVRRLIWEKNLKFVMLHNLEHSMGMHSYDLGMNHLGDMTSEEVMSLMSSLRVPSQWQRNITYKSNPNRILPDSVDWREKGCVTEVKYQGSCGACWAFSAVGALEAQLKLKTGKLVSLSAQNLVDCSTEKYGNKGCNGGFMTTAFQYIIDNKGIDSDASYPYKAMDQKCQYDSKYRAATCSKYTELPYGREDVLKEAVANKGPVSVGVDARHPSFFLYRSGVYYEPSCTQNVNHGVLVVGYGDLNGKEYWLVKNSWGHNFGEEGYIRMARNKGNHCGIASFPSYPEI

[9] = Clearance in mouse; type: ADME, organism-based; conditions: in vivo
Leukotriene B4 receptor [10] = target: T2, Leukotriene B4 receptor (Homo sapiens, UniProt Q9NPC1+Q15722); assay: Binding affinity to leukotriene B4 receptor (unknown origin); type: protein assay
T2 sequence (Q15722 whole entry, looked up): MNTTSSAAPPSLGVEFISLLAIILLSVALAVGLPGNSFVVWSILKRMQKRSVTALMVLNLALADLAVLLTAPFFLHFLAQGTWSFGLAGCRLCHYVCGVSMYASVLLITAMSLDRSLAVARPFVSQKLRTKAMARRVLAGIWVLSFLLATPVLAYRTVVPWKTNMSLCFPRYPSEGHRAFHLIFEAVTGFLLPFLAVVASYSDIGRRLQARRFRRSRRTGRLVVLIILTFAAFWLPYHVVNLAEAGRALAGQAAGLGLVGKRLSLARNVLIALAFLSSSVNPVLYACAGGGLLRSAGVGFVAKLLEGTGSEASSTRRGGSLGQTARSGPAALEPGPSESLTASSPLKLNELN
T2 sequence (Q9NPC1 whole entry, looked up): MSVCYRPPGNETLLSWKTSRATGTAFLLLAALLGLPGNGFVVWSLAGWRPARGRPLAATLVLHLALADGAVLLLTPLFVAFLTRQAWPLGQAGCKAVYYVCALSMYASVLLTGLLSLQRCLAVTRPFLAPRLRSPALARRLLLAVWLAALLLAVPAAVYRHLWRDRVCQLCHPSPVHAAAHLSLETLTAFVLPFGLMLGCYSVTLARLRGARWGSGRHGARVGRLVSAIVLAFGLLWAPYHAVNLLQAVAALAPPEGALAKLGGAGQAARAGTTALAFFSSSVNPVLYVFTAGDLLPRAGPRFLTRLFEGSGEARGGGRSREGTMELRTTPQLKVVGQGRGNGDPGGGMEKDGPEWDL

[11] = Bioavailability in dog; type: ADME, organism-based, Canis lupus familiaris; conditions: in vivo
[12] = Induction of phospholipid accumulation in rat hepatoma cells; type: cell-based
[13] = Clearance in dog; type: ADME, organism-based, Canis lupus familiaris; conditions: in vivo
[14] = Lipophilicity, log D of the compound; type: physicochemical; conditions: octanol/water
Rattus norvegicus [15] = species: Rattus norvegicus; assay: Toxicity in rat assessed as liver cholangitis; type: organism-based; conditions: in vivo
[16] = Half life in dog; type: ADME, organism-based, Canis lupus familiaris; conditions: in vivo
[17] = Half life in rat; type: ADME, organism-based; conditions: in vivo
Leukotriene B4 receptor [18] = target: T2, Leukotriene B4 receptor; assay: Binding affinity to leukotriene B4 receptor (unknown origin) at 10 uM; type: protein assay
Method in brief: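 Screened at 10 μM in a human LTB4 binding assay within a panel of over 170 assays; percent inhibition reported.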

[19] = Clearance in rat; type: ADME, organism-based; conditions: in vivo
[20] = Bioavailability in mouse; type: ADME, organism-based; conditions: in vivo
[21] = Bioavailability in rat; type: ADME, organism-based; conditions: in vivo
[22] = Intrinsic clearance in rat hepatocytes assessed per million cells; type: ADME, cell-based, Hepatocyte; conditions: read-out: CLH; method in brief: as §1
Rattus norvegicus [23] = species: Rattus norvegicus; assay: Toxicity in rat assessed as liver hypertrophy; type: organism-based; conditions: in vivo
[24] = Volume of distribution at steady state in mouse; type: ADME, organism-based; conditions: in vivo, read-out: Vdss
Dipeptidyl peptidase 1 [25] = target: T3, Dipeptidyl peptidase 1 (Homo sapiens, UniProt P53634); assay: Inhibition of cathepsin C in human THP1 cells assessed as inhibition of H-Gly-Phe-AFC cleavage by fluorescence assay; type: cell-based, THP-1
T3 sequence (P53634 25-134 limits assumed): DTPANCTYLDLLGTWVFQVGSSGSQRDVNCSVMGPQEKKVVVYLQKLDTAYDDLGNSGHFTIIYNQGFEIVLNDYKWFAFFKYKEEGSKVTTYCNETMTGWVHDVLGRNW
T3 sequence (P53634 231-394 limits assumed): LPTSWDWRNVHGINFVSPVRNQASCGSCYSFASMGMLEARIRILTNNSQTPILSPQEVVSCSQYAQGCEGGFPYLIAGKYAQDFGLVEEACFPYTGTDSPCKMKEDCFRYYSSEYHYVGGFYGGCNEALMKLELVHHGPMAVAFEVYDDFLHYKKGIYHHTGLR
T3 sequence (P53634 395-463 limits assumed): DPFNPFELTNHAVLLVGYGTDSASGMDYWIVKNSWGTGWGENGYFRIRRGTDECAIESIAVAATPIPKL
Method in brief: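 Cellular CatC activity in human THP1 cells measured as cleavage of fluorogenic substrate H-Gly-Phe-AFC; pIC50 determined.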

Dipeptidyl peptidase 1 [26] = target: T3, Dipeptidyl peptidase 1; assay: Inhibition of recombinant human cathepsin C using H-Gly-Arg-AMC as substrate preincubated for 30 mins before substrate addition measured after 60 mins by fluorescence assay
[27] = target: T4, Cathepsin K (Homo sapiens) (UniProt P43235); assay: Inhibition of Cathepsin K (unknown origin) at 10 uM
T4 sequence (whole entry): T1 sequence (P43235 whole entry)

Hepatocyte [28] = assay: Metabolic stability in human hepatocytes assessed per compound oxidation by LC-MS/MS analysis; type: ADME, cell-based
Plasma [29] = assay: Stability in rat plasma; type: ADME, cell-free
Hepatocyte [30] = assay: Metabolic stability in rat hepatocytes assessed per compound oxidation by LC-MS/MS analysis; type: ADME, cell-based
Plasma [31] = assay: Stability in human plasma; type: ADME, cell-free
[32] = target: T4, Cathepsin K (Homo sapiens); assay: as §2

Row | Structure (SMILES) | pKa [1] | microsomal CLint [2] [µL/min/mg] | IC50 (Cathepsin K) [nM] | IC50 (Procathepsin L) [nM] | IC50 (Cathepsin B) [nM] | IC50 (Cathepsin S) [nM] | EC50 [12] [nM] | logD [14] | hepatocyte CLint [22] [µL/min/1e6 cells] | IC50 (Dipeptidyl peptidase 1 [25]) [nM] | IC50 (Dipeptidyl peptidase 1 [26]) [nM] | IC50 [3] [nM] | other results
1 | N#Cc1ccc(-c2ccc(C[C@@H](C#N)NC(=O)C3(N)CCOCC3)cc2)cc1 | 5.8 | 3.6 | > 10000 | > 10000 | > 10000 | > 10000 | > 100000 | 1.9 | 2.9 | – | – | 26000 | Activity (Rattus norvegicus [4]): Non-toxic; Vd [5]: 1.4 L/kg; Vd [6]: 1.9 L/kg; Activity (Rattus norvegicus [7]): Non-toxic; half-life [8]: 2 h; clearance [9]: 9 mL/min/kg; IC50 (Leukotriene B4 receptor [10]): 2000 nM; bioavailability [11]: 72%; clearance [13]: 2 mL/min/kg; Activity (Rattus norvegicus [15]): Non-toxic; half-life [16]: 11.6 h; half-life [17]: 3.5 h; inhibition (Leukotriene B4 receptor [18]): 69%; clearance [19]: 9 mL/min/kg; bioavailability [20]: 95%; bioavailability [21]: 92%; Activity (Rattus norvegicus [23]): Non-toxic; Vd [24]: 1.6 L/kg
2 | CN1Cc2cc(-c3ccc(C[C@@H](C#N)NC(=O)[C@@H]4C[C@@H](O)CCN4)cc3)ccc2C1=O | – | < 4 | 7940 | > 10000 | > 10000 | > 10000 | > 120000 | 0.5 | < 4 | 39.8 | 3.98 | > 33000 | –
3 | CN1Cc2ccc(-c3ccc(C[C@@H](C#N)NC(=O)C4(N)CCOCC4)cc3)cc2C1=O | 6.3 | < 3 | 7940 | – | – | – | – | 1.1 | 41 | 50.1 | – | > 33000 | inhibition [27]: 50%
4 | CC[C@H](N)C(=O)N[C@H](C#N)Cc1ccc(-c2ccccc2)cc1 | – | – | – | – | – | – | – | – | – | 63.1 | 2 | – | –
5 | N#C[C@H](Cc1ccc(-c2ccccc2)cc1)NC(=O)[C@@H]1CCCCN1 | – | – | – | – | – | – | – | – | > 150 | 158 | – | – | Stability (Hepatocyte [28]): Unstable; Stability (Plasma [29]): Stable; Stability (Hepatocyte [30]): Unstable; Stability (Plasma [31]): Stable
6 | N#C[C@H](Cc1ccc(-c2ccccc2)cc1)NC(=O)C1(N)CCOCC1 | 5.4 | > 150 | – | – | – | – | – | 2.3 | > 150 | 31.6 | 2 | > 33000 | inhibition [32]: inactive

Further lines, with some results ahead:

Row | pKa [1] | microsomal CLint [2] [µL/min/mg] | IC50 (Cathepsin K) [nM] | IC50 (Procathepsin L) [nM] | IC50 (Cathepsin B) [nM] | IC50 (Cathepsin S) [nM] | EC50 [12] [nM] | logD [14] | hepatocyte CLint [22] [µL/min/1e6 cells] | IC50 (Dipeptidyl peptidase 1 [25]) [nM] | IC50 (Dipeptidyl peptidase 1 [26]) [nM] | Structure (SMILES) | IC50 [3] [nM] | other results
7 | 7.1 | 20 | – | – | – | – | – | 2.9 | 15 | 3.16 | 2.51 | N#Cc1ccc(-c2ccc(C[C@@H](C#N)NC(=O)C3(N)CCCCC3)cc2)cc1 | 9000 | –
8 | 7.1 | < 3 | 251 | > 10000 | > 10000 | > 10000 | – | 1 | 5 | 7.94 | 25.1 | CN1Cc2cc(-c3ccc(C[C@@H](C#N)NC(=O)[C@@H]4CCCCN4)cc3)ccc2C1=O | – | –
9 | – | 7 | 398 | > 10000 | > 10000 | > 10000 | – | – | 13 | 1 | 3.98 | CSc1cc(-c2ccc(C[C@@H](C#N)NC(=O)[C@@H]3CCCCN3)cc2)ccc1C#N | 2700 | –
10 | 8.4 | < 4 | 1000 | > 10000 | > 10000 | > 10000 | 9000 | 2.7 | < 3 | 10 | 39.8 | N#Cc1ccc(-c2ccc(C[C@@H](C#N)NC(=O)[C@@H]3CCCCN3)cc2)cc1 | 1400 | Activity (Rattus norvegicus [4]): Toxic; Vd [6]: 5.6 L/kg; Activity (Rattus norvegicus [7]): Toxic; Activity (Rattus norvegicus [15]): Toxic; half-life [17]: 4.5 h; clearance [19]: 16 mL/min/kg; bioavailability [21]: 75%; Activity (Rattus norvegicus [23]): Toxic
11 | 6.3 | < 3 | – | – | – | – | – | 0.8 | < 3 | 7.94 | 0.794 | CS(=O)(=O)c1cccc(-c2ccc(C[C@@H](C#N)NC(=O)C3(N)CCOCC3)cc2)c1 | > 33000 | inhibition [32]: inactive
12 | 7.6 | < 3 | 6310 | > 10000 | > 10000 | > 10000 | 75000 | 1.4 | 4 | 12.6 | 5.01 | N#Cc1ccc(-c2ccc(C[C@@H](C#N)NC(=O)[C@@H]3C[C@@H](O)CCN3)cc2)cc1 | > 33000 | –
